This note sets out measurements from ChEMBL document CHEMBL1144198, “Nucleosides and oligonucleotides containing 1,2,3-triazole residues with nucleobase tethers: synthesis via the azide-alkyne 'click' reaction” (Bioorg Med Chem, 2008).

As a reminder, the inhibition is the relative decrease from the control value, in per cent.

Structures are written as SMILES.

The subject of one data set is Hepatitis C virus. In words: Antiviral activity against HCV assessed at 15 uM by ELISA. Type of data set: functional, Hepacivirus hominis. In short, it runs like this:
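HCV replicon replication in GS4.1 cells, read by ELISA-based replicon assay at a single test concentration of 15 µM of drug; reported as % inhibition.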
A general note: ELISA stands for enzyme-linked immunosorbent assay.

A short description of data set [1]: Cytotoxicity against human GS4.1 cells at 15 uM. Type of data set: cell-based. The essentials: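 Cellular toxicity of drug at a single test concentration of 15 µM in GS4.1 (HCV replicon) cells; reported as % toxicity.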
The subject of a further data set is Yellow fever virus. Briefly: Antiviral activity against YFV infected in BHK21 cells assessed as inhibition of virus-induced cytopathic effect at 15 uM. As to conditions: BHK-21. Type of data set: functional. Background: Damage to the host cells serves as the signal in cytopathic effect assays.
The nature of data set [2]: Cytotoxicity against YFV infected BHK21 cells at 15 uM. Type of data set: cell-based, Mesocricetus auratus. The settings on record: hamster, bhk-21, 15 µM.
The next data set relates to dengue virus type 2. Briefly: Antiviral activity against DENV infected in BHK21 cells assessed as inhibition of virus-induced cytopathic effect at 15 uM. The data set is classed as functional. The settings on record: BHK-21. In short, it runs like this:
(§1)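 Single test concentration 15 µM of drug in acutely infected BHK cells; inhibition of virus-induced cytopathogenicity read by CPE assay, reported as % inhibition.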

Data set [3] in a line: Cytotoxicity against DENV infected BHK21 cells at 15 uM. The data set is classed as cell-based, Mesocricetus auratus. As to conditions: hamster, bhk-21, 15 µM. The essentials: (§2)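 Cellular toxicity measured at a single test concentration of 15 µM of drug in BHK cells run alongside the flavivirus CPE assays; reported as % toxicity.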
The next data set concerns West Nile virus. In words: Antiviral activity against WNV infected in BHK21 cells assessed as inhibition of virus-induced cytopathic effect at 15 uM. Type of data set: functional. As to conditions: BHK-21. In short, it runs like this: as §1
A short description of data set [4]: Cytotoxicity against WNV infected BHK21 cells at 15 uM. As to conditions: hamster, bhk-21, 15 µM. The data set is classed as cell-based, Mesocricetus auratus. The essentials:
as §2

With `C#CCn1ccc(=O)[nH]c1=O`, the inhibition at 15 µM in the data set with Hepatitis C virus was 12.1%; in the data set with Yellow fever virus, -11.3%; in the data set with dengue virus type 2, -4.6%; with West Nile virus it was -4.57%. Further, the Activity in data set [1] was -8.85%; in data set [2], 0.08%; in data set [3], 2.76%; in data set [4] it was 2.76%.

`C#CCn1ccc2c(Cl)ncnc21`: the inhibition at 15 µM in the data set with Hepatitis C virus is 69.2%; with Yellow fever virus, -0.25%; with dengue virus type 2, -0.85%; in the data set with West Nile virus it was 3.81%. Further, the Activity in data set [1] was 1.84%; in data set [2] it was -19.45%; in data set [3], -9.83%; in data set [4] it was -9.83%.

Consider `Cc1ccc(C(=O)OC[C@H]2O[C@@H](n3cc(Cn4ccc5c(Cl)nc(N)nc54)nn3)C[C@@H]2OC(=O)c2ccc(C)cc2)cc1`, for which the inhibition at 15 µM with Hepatitis C virus is 32.1%; with dengue virus type 2, -2.39%; with West Nile virus it was -1.44%. The Activity in data set [1] came out at 6.49%; in data set [3] it was 0.17%; in data set [4], 0.17%.

With `Nc1ncnc2c1ccn2Cc1cn([C@H]2C[C@H](O)[C@@H](CO)O2)nn1`, the inhibition at 15 µM in the data set with Hepatitis C virus is -3.8%; in the data set on Yellow fever virus, 11%; in the data set with dengue virus type 2 it was 3.43%; in the data set on West Nile virus, 2.42%. Further, the Activity is on record as -3.79% in data set [1], 4.48% in data set [2], 3.14% in data set [3] and 3.14% in data set [4].

For the molecule `C#CCn1cnc2c(N)ncnc21`, the inhibition at 15 µM in the data set with Hepatitis C virus was 2.99%; in the data set on Yellow fever virus it was -2.81%; in the data set with dengue virus type 2, -3.4%; in the data set on West Nile virus it was -1.77%. Further, the Activity in data set [1] is on record as -10.4%; in data set [2], -7.46%; in data set [3] it was 3.8%; in data set [4], 3.8%.

With `Nc1ccn(Cc2cn([C@H]3C[C@H](O)[C@@H](CO)O3)nn2)c(=O)n1`, the inhibition at 15 µM with Hepatitis C virus was 10.1%; with Yellow fever virus, 7.89%; in the data set with dengue virus type 2, 0.95%; with West Nile virus, 0.24%. The Activity in data set [1] is listed as -5.59%; in data set [2], -4.62%; in data set [3], 9.41%; in data set [4] it was 9.41%.

With `O=c1ccn(Cc2cn([C@H]3C[C@H](O)[C@@H](CO)O3)nn2)c(=O)[nH]1`, the inhibition at 15 µM in the data set with Hepatitis C virus was 0.04%; with Yellow fever virus it was 4.59%; in the data set on dengue virus type 2, 0.75%; with West Nile virus, -2.67%. In addition, the Activity in data set [1] was -5.59%; in data set [2] it was -4.57%; in data set [3], 9.5%; in data set [4], 9.5%.

Consider `Cc1ccc(C(=O)OC[C@H]2O[C@@H](n3cc(Cn4ccc(N)nc4=O)nn3)C[C@@H]2OC(=O)c2ccc(C)cc2)cc1`, for which the inhibition at 15 µM was 15.6% with Hepatitis C virus, -2.26% in the data set on dengue virus type 2 and -3.67% with West Nile virus. In addition, the Activity in data set [1] is on record as -8.12%; in data set [3] it was 4.08%; in data set [4] it was 4.08%.

`Nc1nc(Cl)c2ccn(Cc3cn([C@H]4C[C@H](O)[C@@H](CO)O4)nn3)c2n1`: the inhibition at 15 µM came to 2.93% with Hepatitis C virus, 13.3% in the data set with Yellow fever virus, 2.49% in the data set on dengue virus type 2 and 5.71% with West Nile virus. Also, the Activity was -3.3% in data set [1], 8.55% in data set [2], 1.3% in data set [3] and 1.3% in data set [4].

For the molecule `O=C(Nc1ncnc2c1ncn2Cc1cn([C@H]2C[C@H](O)[C@@H](CO)O2)nn1)c1ccccc1`, the inhibition at 15 µM is 9.02% in the data set with Hepatitis C virus, 8.76% in the data set on Yellow fever virus, 1.02% in the data set on dengue virus type 2 and -1.16% with West Nile virus. Also, the Activity is -3.55% in data set [1], -2.91% in data set [2], 5.54% in data set [3] and 5.54% in data set [4].

Turning to `Cc1ccc(C(=O)OC[C@H]2O[C@@H](n3cc(Cn4ccc5c(Cl)ncnc54)nn3)C[C@@H]2OC(=O)c2ccc(C)cc2)cc1`, the inhibition at 15 µM is 49.2% with Hepatitis C virus, -1.05% in the data set with dengue virus type 2 and -2.95% in the data set with West Nile virus. The Activity was 20.77% in data set [1], 0.31% in data set [3] and 0.31% in data set [4].

`Nc1ncnc2c1ncn2Cc1cn([C@H]2C[C@H](O)[C@@H](CO)O2)nn1`: the inhibition at 15 µM in the data set on Hepatitis C virus is 7.54%; in the data set with Yellow fever virus, 8.36%; in the data set with dengue virus type 2, 1.02%; in the data set on West Nile virus, -0.43%. Also, the Activity was -0.61% in data set [1], -2.12% in data set [2], 7.85% in data set [3] and 7.85% in data set [4].

Consider `Cc1ccc(C(=O)OC[C@H]2O[C@@H](n3cc(Cn4ccc(=O)[nH]c4=O)nn3)C[C@@H]2OC(=O)c2ccc(C)cc2)cc1`, for which the figures for the inhibition at 15 µM in the data set with Hepatitis C virus, in the data set on dengue virus type 2 and in the data set with West Nile virus were 11.3%, 0.82% and -2.84%, respectively. Moreover, the Activity in data set [1] was -4.12%; in data set [3], 3.37%; in data set [4], 3.37%.

For `OC[C@H]1O[C@@H](n2cc(Cn3cnc4c3ncn3ccnc43)nn2)C[C@@H]1O`, the inhibition at 15 µM is 6.07% with Hepatitis C virus, 4.39% with Yellow fever virus, 2.23% in the data set with dengue virus type 2 and -2.44% with West Nile virus. Moreover, the Activity in data set [1] is on record as -2.24%; in data set [2] it was -11.67%; in data set [3] it was -2.95%; in data set [4], -2.95%.
